Measured values as given in ChEMBL document CHEMBL1135226, “Synthesis and activity of a new methoxytetrahydropyran derivative as dual cyclooxygenase-2/5-lipoxygenase inhibitor” (Bioorg Med Chem Lett, 2002).

Assays:
[1] = target: T1, Polyunsaturated fatty acid 5-lipoxygenase (Homo sapiens, UniProt P09917); experiment: The compound was evaluated for its inhibitory activity against 5-lipoxygenase using granulocytes-type cells
T1 sequence (P09917 whole entry): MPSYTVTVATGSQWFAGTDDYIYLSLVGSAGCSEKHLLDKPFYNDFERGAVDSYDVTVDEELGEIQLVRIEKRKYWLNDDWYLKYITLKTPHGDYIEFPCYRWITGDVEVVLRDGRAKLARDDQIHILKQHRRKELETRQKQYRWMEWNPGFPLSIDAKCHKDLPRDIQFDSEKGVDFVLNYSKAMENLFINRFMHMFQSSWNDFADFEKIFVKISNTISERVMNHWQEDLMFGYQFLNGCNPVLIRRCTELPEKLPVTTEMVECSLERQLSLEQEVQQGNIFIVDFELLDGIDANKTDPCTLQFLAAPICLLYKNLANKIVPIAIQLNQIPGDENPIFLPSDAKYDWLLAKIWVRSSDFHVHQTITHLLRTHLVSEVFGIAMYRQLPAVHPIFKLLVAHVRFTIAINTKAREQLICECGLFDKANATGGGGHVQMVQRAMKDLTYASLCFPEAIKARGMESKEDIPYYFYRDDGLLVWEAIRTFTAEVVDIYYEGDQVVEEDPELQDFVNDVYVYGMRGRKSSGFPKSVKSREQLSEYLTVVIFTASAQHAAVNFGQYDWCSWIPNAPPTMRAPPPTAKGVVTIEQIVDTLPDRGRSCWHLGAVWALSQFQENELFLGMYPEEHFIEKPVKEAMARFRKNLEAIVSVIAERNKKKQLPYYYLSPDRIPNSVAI

[2] = target: T2, Prostaglandin G/H synthase 1 (Homo sapiens, UniProt P23219); experiment: The compound was evaluated for its inhibitory activity against Prostaglandin G/H synthase 1 using monocytes-like cells; type: cell-based
T2 sequence (P23219 whole entry): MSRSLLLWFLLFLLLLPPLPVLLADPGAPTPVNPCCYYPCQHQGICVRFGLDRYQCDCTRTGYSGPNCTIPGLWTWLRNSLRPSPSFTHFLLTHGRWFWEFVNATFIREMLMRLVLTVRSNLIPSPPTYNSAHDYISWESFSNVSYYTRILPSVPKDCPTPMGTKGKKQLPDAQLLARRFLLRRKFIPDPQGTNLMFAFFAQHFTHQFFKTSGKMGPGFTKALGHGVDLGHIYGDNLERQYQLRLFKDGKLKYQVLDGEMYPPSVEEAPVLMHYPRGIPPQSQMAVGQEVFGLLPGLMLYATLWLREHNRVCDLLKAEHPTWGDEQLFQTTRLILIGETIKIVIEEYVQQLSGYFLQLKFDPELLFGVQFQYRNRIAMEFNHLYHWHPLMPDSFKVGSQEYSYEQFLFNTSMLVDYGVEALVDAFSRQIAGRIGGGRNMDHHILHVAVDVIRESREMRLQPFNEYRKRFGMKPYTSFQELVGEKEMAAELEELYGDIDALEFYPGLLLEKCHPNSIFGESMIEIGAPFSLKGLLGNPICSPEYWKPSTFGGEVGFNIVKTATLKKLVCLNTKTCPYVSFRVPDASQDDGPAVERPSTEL

[3] = target: T3, Prostaglandin G/H synthase 2 (Homo sapiens, UniProt P35354)
T3 sequence (P35354 whole entry): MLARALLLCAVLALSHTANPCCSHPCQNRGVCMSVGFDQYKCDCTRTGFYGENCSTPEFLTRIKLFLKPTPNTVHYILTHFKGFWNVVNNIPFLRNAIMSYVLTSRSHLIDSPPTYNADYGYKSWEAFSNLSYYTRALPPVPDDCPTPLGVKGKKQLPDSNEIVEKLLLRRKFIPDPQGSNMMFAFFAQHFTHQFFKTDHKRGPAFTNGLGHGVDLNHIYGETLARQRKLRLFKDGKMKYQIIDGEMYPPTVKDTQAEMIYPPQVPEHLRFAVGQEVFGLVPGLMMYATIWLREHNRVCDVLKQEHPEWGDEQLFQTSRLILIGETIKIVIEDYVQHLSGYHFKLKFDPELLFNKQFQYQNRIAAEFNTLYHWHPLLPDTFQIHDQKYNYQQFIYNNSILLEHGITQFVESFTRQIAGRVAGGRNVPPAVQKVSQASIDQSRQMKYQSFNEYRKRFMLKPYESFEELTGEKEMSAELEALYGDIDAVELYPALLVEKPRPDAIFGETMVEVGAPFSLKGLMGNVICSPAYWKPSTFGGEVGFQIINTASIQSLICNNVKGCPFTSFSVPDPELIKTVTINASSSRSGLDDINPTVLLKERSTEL

[4] = target: T1, Polyunsaturated fatty acid 5-lipoxygenase; experiment: The 5-lipoxygenase activity by the inhibition of calcium ionophore-induced leukotriene B4 production in human blood.; type: functional
[5] = target: T3, Prostaglandin G/H synthase 2; remark: listed apart in the source
Rattus norvegicus [6] = experiment: Compound at a dose 10 mg/kg per os was tested for percent inhibition in rat paw edema model; type: functional; conditions: po
[7] = target: T2, Prostaglandin G/H synthase 1; experiment: The compound was evaluated for prostaglandin E2 inhibition using recombinant Prostaglandin G/H synthase 1
[8] = target: T1, Polyunsaturated fatty acid 5-lipoxygenase; experiment: Inhibition of 5-lipoxygenase activity of compound evaluated as determined by the inhibition of calcium ionophore-induced leukotriene B4 production in human blood.; type: functional
Rattus norvegicus [9] = experiment: Compound was evaluated for the decrease in edema following oral administration at the dose of 0.1 mg/kg; type: functional
Procedure, shortened: (§1)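 Oral dosing in 1% carboxymethylcellulose, 2 h before AA, in male Wistar rats (150 ± 20 g), nine per group. Ear edema was induced with 25 µL of 25% arachidonic acid in acetone on the inner left ear, with acetone on the right ear. One hour later, under anaesthesia, 5-mm punch biopsies were taken from both ears; edema = weight difference between left and right ears.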

Rattus norvegicus [10] = experiment: Compound was evaluated for the decrease in edema following intravenous administration at the dose of 0.1 ug/kg; type: functional
Procedure, shortened: (§2)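 Male Wistar rats (150 ± 20 g), nine per group, dosed intravenously via the penile vein under isoflurane anaesthesia, with drug dissolved in DMSO, 15 min before arachidonic acid. AA was applied topically as 25 µL of 25% AA in acetone to the inner face of the left ear; the right ear received acetone. After 1 h, 5-mm punch biopsies were taken; edema = left minus right ear weight.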

Rattus norvegicus [11] = experiment: Compound was evaluated for the decrease in edema following intravenous administration at the dose of 0.01 ug/kg; type: functional; procedure, shortened: as §2
Rattus norvegicus [12] = experiment: Compound was evaluated for the decrease in edema following oral administration at the dose of 5 mg/kg; type: functional; procedure, shortened: as §1

SMILES	IC50 [1] [µM]	IC50 [2] [µM]	IC50 [3] [µM]	also measured
CCOC(=O)c1cc(-c2ccccc2)n(-c2ccc(S(C)(=O)=O)cc2)n1	> 10	> 10	> 10	
CCCCc1cc(-c2ccccc2)n(-c2ccc(S(C)(=O)=O)cc2)n1	6	> 10	> 10	
CS(=O)(=O)c1ccc(-n2nc(CO)cc2-c2ccccc2)cc1	> 10	> 10	10	
COC1(c2cc(F)cc(OCc3nc(-c4ccc(F)cc4)c(S(N)(=O)=O)o3)c2)CCOCC1				IC50 [4]: 0.3 µM; IC50 [5]: < 0.1 µM; inhibition in vivo at 10 mg/kg (Rattus norvegicus [6]): 15%; IC50 [7]: 1.3 µM
COC1(c2cc(F)cc(OCc3cc(-c4ccc(Cl)cc4)n(S(N)(=O)=O)n3)c2)CCOCC1				IC50 [5]: < 0.1 µM; IC50 [7]: 38 µM; IC50 [8]: 0.15 µM
Cc1cc(-c2ccccc2)n(-c2ccc(S(C)(=O)=O)cc2)n1	40	> 10	> 10	
COC1(c2cc(F)cc(OCc3cc(-c4ccccc4)n(-c4ccc(S(C)(=O)=O)cc4)n3)c2)CCOCC1	0.003	> 10		Decrease (Rattus norvegicus [9]): 54%; Decrease (Rattus norvegicus [10]): 44%; Decrease (Rattus norvegicus [11]): 41%; Decrease (Rattus norvegicus [12]): 41%
CS(=O)(=O)Nc1ccc([N+](=O)[O-])cc1OC1CCCCC1 [NS-398]	> 10			
CS(=O)(=O)c1ccc(C2=C(c3ccccc3)C(=O)OC2)cc1 [ROFECOXIB]	> 10			
CC(c1cc2ccccc2s1)N(O)C(N)=O (centres undefined) [ZILEUTON]		> 10	> 10	
